Columns and labels:
Rattus norvegicus [1] = organism: Rattus norvegicus; conditions: in vivo, po, 80 mg/kg
Rattus norvegicus [2] = experiment: Dose required to produce an excretion of 2 mequiv of Na+/kg bw/6h vs control groups; type: functional
Method in brief: (§1)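 Male Sprague-Dawley rats (HC/CFY, 175-200 g), fasted and water-deprived 18 h before and during the test. Compound dosed by gavage in 1% carboxymethyl cellulose/0.1% Tween 80, then water load 2.5 mL/100 g bw po. Urine collected 6 h in metabolic cages; Na+ by flame photometry. Effective doses vs vehicle controls derived by linear regression of dose-response data.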

Rattus norvegicus [3] = organism: Rattus norvegicus; experiment: Dose required to produce increase in 200 % in urine production vs control groups; type: functional
Method in brief: as §1

Rattus norvegicus [4] = experiment: Mean urinary output in rats when compound administered at 0 mg/kg po and vehicle dosed at 0 umol/kg; type: ADME, organism-based, Urine; design: dose 0 mg/kg, route oral; conditions: in vivo
Method in brief: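 Water-loaded male Sprague-Dawley rats (HC/CFY, 175-200 g) fasted and without water for 18 h. Oral gavage of 2.5-160 mg/kg in 1% CMC with 0.1% Tween 80, then distilled water 2.5 mL/100 g po. Urine collected 6 h in metabolic cages, mean output in mL/6 h/kg bw. Unpaired Student t-test against vehicle; dose-response by linear regression.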

Rattus norvegicus [5] = experiment: Post dosing time interval of maximum activity; type: functional
Method in brief: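 Interval of peak activity taken from timed urine collections (0-1, 1-2, 2-3, 3-4, 4-6 h) after a single oral dose in water-loaded fasted rats, […]. Urine volume and Na+ excretion followed over time.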

Rattus norvegicus [6] = experiment: Mean sodium excretion in rats when compound administered at 0 mg/kg po and vehicle dosed at 0 umol/kg; type: ADME, organism-based; design: dose 0 mg/kg, route oral; conditions: in vivo
Method in brief: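 Male Sprague-Dawley rats (HC/CFY, 175-200 g) fasted and water-deprived 18 h before and during the test. Dosed by gavage at 2.5-160 mg/kg in 1% carboxymethyl cellulose/0.1% Tween 80, 0.5 mL/100 g bw. Immediately hydrated with water (2.5 mL/100 g bw, po). Urine collected 6 h in metabolic cages; Na+ and K+ by flame photometry; mean mequiv/6 h/kg bw; nonpaired Student t-test.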

Rattus norvegicus [7] = experiment: Mean potassium excretion in rats when compound administered at 0 mg/kg po and vehicle dosed at 0 umol/kg; type: ADME, organism-based; design: dose 0 mg/kg, route oral; conditions: in vivo
Method in brief: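 Male Sprague-Dawley rats (HC/CFY, 175-200 g), no food or water for 18 h before and during the test. Single gavage dose (2.5-160 mg/kg; vehicle 1% carboxymethyl cellulose/0.1% Tween 80, 0.5 mL/100 g bw), then distilled water 2.5 mL/100 g bw po. Individual metabolic cages, 6 h urine. K+ by flame photometry, Cl- colorimetric, as mequiv/6 h/kg bw; unpaired Student t-test vs control.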

Rattus norvegicus [8] = organism: Rattus norvegicus; experiment: Dose required to produce increase in 50 % in urine production vs control groups; type: functional; conditions: Rattus norvegicus, Urine
Method in brief: as §1

V (Rattus norvegicus [1]): 75.5 ml 6hr-1 (kg of body weight)-1
V (Rattus norvegicus [4]): 24.04 ml 6hr-1 (kg of body weight)-1
Structure (SMILES): NS(=O)(=O)c1cc(C(=O)O)c(NCc2ccco2)cc1Cl [FUROSEMIDE]
ED2 (Rattus norvegicus [2]): 12.95 mg/kg
ED200 (Rattus norvegicus [3]): 70.59 mg/kg
Time (Rattus norvegicus [5]): 1 h
Na (Rattus norvegicus [6]): 0.39 m equiv 6hr-1 kg-1 (body weight)-1
K (Rattus norvegicus [7]): 0.47 m equiv 6hr-1 kg-1 (body weight)-1
ED50 (Rattus norvegicus [8]): 12.1 mg/kg

Reference: ChEMBL document CHEMBL1125330, “N-substituted pyrazino[2,3-c][1,2,6]thiadiazine 2,2-dioxides. A new class of diuretics” (J Med Chem, 1992)
